According to ChEMBL document CHEMBL4028899, “Tyrocidine A Analogues Bearing the Planar d-Phe-2-Abz Turn Motif: How Conformation Impacts Bioactivity” (J Med Chem, 2017):
Values after ≈ are worked out from the molar mass of the structure shown. Active and inactive are the calls of the source. No cut-off for these calls is given here. Square brackets hold non-standard residues; d marks the D form. Peptide text beside a SMILES is read from it. Orn = NCCC[C@H](N)C(=O)O; 2Abz = Nc1ccccc1C(=O)O

What was measured:
Candida albicans [1] = test: Antifungal activity against Candida albicans after 48 hrs in presence of 0.39 uM amphotericin B; type: functional
Method in brief: (§1)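 C. albicans in RPMI (OD 0.1, diluted 1:100) was tested by two-fold compound dilution with 48 h incubation. The medium was supplemented with amphotericin B at 0.78 or 1.56 µM, giving a final 0.39 or 0.78 µM per well. MIC was read visually as no colony growth, from three concordant experiments each with three internal replicates.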

Staphylococcus aureus [2] = test: Antibacterial activity against Staphylococcus aureus assessed as decrease in intracellular density at 4 times MIC after 1 hr by uranyl acetate/lead citrate staining-based transmission electron microscopic method; type: functional, cell-based
Method in brief: (§2)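 Overnight cultures in non-cation-adjusted MHB were diluted to OD 0.4. 1 mL aliquots were incubated 1 h at 37 °C with compound at 4 x MIC or without compound (control). Cells were washed in Tris buffer (pH 7.4) and fixed in 4% glutaraldehyde for 2 h at room temperature. They were post-fixed in 1% osmium tetroxide, ethanol/acetone dehydrated, epoxy embedded (60 °C, 48 h), ultrathin sectioned and imaged by TEM.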

Staphylococcus aureus [3] = test: Antibacterial activity against Staphylococcus aureus assessed as induction of cell wall rupture at 4 times MIC after 1 hr by uranyl acetate/lead citrate staining-based transmission electron microscopic method; type: functional; method in brief: as §2
Pseudomonas aeruginosa [4] = test: Antibacterial activity against Pseudomonas aeruginosa assessed as induction of cell blebbing at 4 times MIC after 1 hr by uranyl acetate/lead citrate staining-based transmission electron microscopic method; type: functional; method in brief: as §2
Escherichia coli = test: Antibacterial activity against Escherichia coli after 18 hrs; type: functional
Method in brief: (§3)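 Broth microdilution in non-cation-adjusted MHB. Overnight 37 °C cultures adjusted to OD 0.1, then diluted 1:100. Two-fold compound dilutions were prepared in the plate before inoculation, with growth and sterility controls. Plates were incubated 18 h at 37 °C and read at OD600. MIC was the lowest concentration with no growth, from three concordant experiments each with three internal replicates.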

Staphylococcus aureus [5] = test: Antibacterial activity against Staphylococcus aureus assessed as induction of cell membrane rupture at 4 times MIC after 1 hr by uranyl acetate/lead citrate staining-based transmission electron microscopic method; type: functional; method in brief: as §2
Staphylococcus aureus [6] = test: Antibacterial activity against Staphylococcus aureus after 18 hrs; type: functional; method in brief: as §3
Pseudomonas aeruginosa [7] = test: Antibacterial activity against Pseudomonas aeruginosa after 18 hrs; type: functional; method in brief: as §3
Candida albicans [8] = test: Antifungal activity against Candida albicans after 48 hrs; type: functional
Method in brief: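 A single C. albicans colony was taken into RPMI, adjusted to OD 0.1 and diluted 1:100. Two-fold compound dilutions were set up as for the bacterial microdilution and incubated 48 h. MIC was scored visually from colonies on the well bottoms as the lowest concentration with no growth, from three concordant experiments each with three internal replicates.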

Pseudomonas aeruginosa [9] = test: Antibacterial activity against Pseudomonas aeruginosa assessed as induction of total membrane lysis at 4 times MIC after 1 hr by uranyl acetate/lead citrate staining-based transmission electron microscopic method; type: functional; method in brief: as §2
Candida albicans [10] = test: Antifungal activity against Candida albicans after 48 hrs in presence of 0.78 uM amphotericin B; type: functional; method in brief: as §1
[11] = Solubility of the compound in water; type: physicochemical; settings: buffer
Pseudomonas aeruginosa [12] = test: Antibacterial activity against Pseudomonas aeruginosa assessed as induction of cell membrane rupture at 4 times MIC after 1 hr by uranyl acetate/lead citrate staining-based transmission electron microscopic method; type: functional; method in brief: as §2

MIC (Candida albicans [1]) [µM]	MIC (Escherichia coli) [µM]	MIC (Staphylococcus aureus [6]) [µM]	MIC (Pseudomonas aeruginosa [7]) [µM]	MIC (Candida albicans [8]) [µM]	MIC (Candida albicans [10]) [µM]	solubility [11]	Compound	Activity (Staphylococcus aureus [2])	Activity (Staphylococcus aureus [3])	Activity (Pseudomonas aeruginosa [4])	Activity (Staphylococcus aureus [5])	Activity (Pseudomonas aeruginosa [9])	Activity (Pseudomonas aeruginosa [12])
0.78	12.5 (≈ 16.2 µg/mL)	1.56 (≈ 2.02 µg/mL)	25 (≈ 32.3 µg/mL)	12.5 (≈ 16.2 µg/mL)	0.39	–	CC(C)C[C@@H]1NC(=O)[C@H](CCCN)NC(=O)[C@H](C(C)C)NC(=O)[C@H](Cc2ccc(O)cc2)NC(=O)[C@H](CCCCN)NC(=O)[C@H](CC(N)=O)NC(=O)[C@@H](Cc2ccccc2)NC(=O)[C@H](Cc2ccccc2)NC(=O)c2ccccc2NC(=O)[C@@H](Cc2ccccc2)NC1=O (cyclo([2Abz]F[dF]NKYV[Orn]L[dF]))	Active	Active	Active	Active	Active	–
–	50 (≈ 64.6 µg/mL)	6.25 (≈ 8.08 µg/mL)	100 (≈ 129 µg/mL)	–	–	Insoluble	CC(C)C[C@@H]1NC(=O)[C@H](CCCN)NC(=O)[C@H](C(C)C)NC(=O)[C@H](Cc2ccc(O)cc2)NC(=O)[C@H](CCC(N)=O)NC(=O)[C@H](CC(N)=O)NC(=O)[C@@H](Cc2ccccc2)NC(=O)[C@H](Cc2ccccc2)NC(=O)c2ccccc2NC(=O)[C@@H](Cc2ccccc2)NC1=O (cyclo([2Abz]F[dF]NQYV[Orn]L[dF]))	–	–	–	–	–	–
–	–	–	–	1.56 (≈ 1.44 µg/mL)	–	–	C[C@@H]1[C@H](O)[C@@H](C)/C=C/C=C/C=C/C=C/C=C/C=C/C=C/[C@H](O[C@@H]2O[C@H](C)[C@@H](O)[C@H](N)[C@@H]2O)C[C@@H]2O[C@](O)(C[C@@H](O)C[C@@H](O)[C@H](O)CC[C@@H](O)C[C@@H](O)CC(=O)O[C@H]1C)C[C@H](O)[C@H]2C(=O)O [AMPHOTERICIN B]	–	–	–	–	–	–
0.78	25 (≈ 31.8 µg/mL)	1.56 (≈ 1.98 µg/mL)	100 (≈ 127 µg/mL)	3.12 (≈ 3.97 µg/mL)	0.39	–	CC(C)C[C@@H]1NC(=O)[C@H](CCCN)NC(=O)[C@H](C(C)C)NC(=O)[C@H](Cc2ccc(O)cc2)NC(=O)[C@H](CCC(N)=O)NC(=O)[C@H](CC(N)=O)NC(=O)[C@@H](Cc2ccccc2)NC(=O)[C@H](Cc2ccccc2)NC(=O)[C@@H]2CCCN2C(=O)[C@@H](Cc2ccccc2)NC1=O [TYROCIDINE A] (cyclo(F[dF]NQYV[Orn]L[dF]P))	Active	Active	–	Active	–	inactive
